Screening data as filed in PubChem.
Apaf1 inhib: human Apaf-1 inhibition | AID 489030 | inhibition, % at 20 µM | actives 0.71% (n = 330,000) | O14727 | reconstituted apoptosome caspase-3 activity, DEVD-Rh110 fluorescence; active = inhibition of at least 40% at 20 µM;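 note: plate controls were DMSO wells for no effect and DEVD-CHO caspase inhibitor wells for full effect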
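Material: cell-free apoptosome with Apaf-1, procaspase-3 and caspase-9; Buffer or medium: Hepes pH 7.5 with detergent and BSA; Reagent: cytochrome c trigger plus (Z-DEVD)2-Rh110 caspase-3 substrate; Times: compound with Apaf-1, dATP, procaspase-3 30 min, then 50 min reaction, room temperature; Technique: Rh110 fluorescence intensity.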
SENP6 block: inhibitors of human SENP6 protease | actives 1.8% (n = 330,000) | Q9GZR1 | inhibition, % at 10 µM | Recombinant SENP6 catalytic domain, aminoluciferin luminescence;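 active = inhibition above about 50% at the single tested dose, limit read from the data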;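 note: plate controls were DMSO wells with enzyme for no effect and DMSO wells lacking enzyme for full effect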
SENP7 block: inhibitors of human SENP7 protease | recombinant SENP7, Z-RLRGG-aminoluciferin luminescence, 40 min | actives 1.5% (n = 330,000) | AID 434973 | inhibition, % at 5 µM | Q9BQF6;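 active = inhibition above about 50% at the single test dose, limit read from the data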;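 note: plate controls were DMSO with enzyme for no effect and no enzyme buffer wells for full effect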
Target sequence (Q9BQF6 706-1050 limits assumed): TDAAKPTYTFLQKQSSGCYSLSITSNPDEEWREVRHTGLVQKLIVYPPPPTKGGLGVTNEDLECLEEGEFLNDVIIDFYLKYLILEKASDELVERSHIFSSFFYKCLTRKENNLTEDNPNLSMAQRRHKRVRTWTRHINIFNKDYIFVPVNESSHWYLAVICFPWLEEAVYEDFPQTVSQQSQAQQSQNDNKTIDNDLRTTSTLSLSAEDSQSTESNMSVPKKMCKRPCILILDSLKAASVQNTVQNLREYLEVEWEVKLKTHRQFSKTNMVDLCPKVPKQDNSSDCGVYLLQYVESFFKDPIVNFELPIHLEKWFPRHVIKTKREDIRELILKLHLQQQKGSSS
SENP8 block-1: SENP8 (human) protease inhibition. Q96LD8. recombinant SENP8, Nedd8 substrate fluorescence. inhibition, % at 20 µM. actives 0.64% (n = 360,000); in the data active = inhibition mostly above about 40%, no sharp cut-off; inactive = mostly below about 27%
Target sequence (Q96LD8 whole entry, looked up): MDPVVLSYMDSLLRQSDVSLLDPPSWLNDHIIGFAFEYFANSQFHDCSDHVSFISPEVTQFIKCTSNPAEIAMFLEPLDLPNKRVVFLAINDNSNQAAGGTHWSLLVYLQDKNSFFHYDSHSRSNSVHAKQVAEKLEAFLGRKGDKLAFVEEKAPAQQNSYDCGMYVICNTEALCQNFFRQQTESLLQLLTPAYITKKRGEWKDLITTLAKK
SENP8 block-2: blocks the human protease SENP8 | inhibition, % at 10 µM | AID 2540 | purified SENP8, Z-RLRGG-aminoluciferin cleavage, luminescence | actives 1.2% (n = 330,000) | Q96LD8; in the data active = inhibition above about 50%
UBC13 polyUb: human UBC13 polyubiquitination inhibition; actives 0.47% (n = 330,000); UBC13 polyubiquitin chain formation, TR-FRET; AID 485273; P61088; inhibition, % at 20 µM; in the data active = inhibition above about 45%, passing the limit was not always enough
Apaf-1 inh conf: Apaf-1 inhibition, single-dose confirmed; AID 504614; actives 25% (n = 1,800); reconstituted apoptosome, caspase-3 DEVD-Rh110 fluorescence; inhibition, % at 20 µM; shares compounds with Apaf1 inhib;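 active = mean inhibition of at least 40% at 20 µM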;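 note: plate controls were DMSO wells for no effect and DEVD-CHO caspase inhibitor control wells for full effect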
Rh110 quench: interferes with Rh110 fluorescence, flagging false Apaf-1 inhibitors; shares compounds with Apaf1 inhib; Rh110 fluorescence interference, quenched caspase reaction; activation (fluorescence interference), % at 20 µM; 1,800 tested, under 10 active; AID 504615;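 active = signal rise of 40% or more at 20 µM, treated as a fluorescence artifact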
Apaf1 inh interf: counter-screen for Apaf-1 inhibitors: fluorescence interference, dose response. IC50, µM. AID 588538. shares compounds with Apaf1 inhib. 460 tested, under 10 active. fluorescence interference counterscreen, Apaf-1 assay format; call rule not given here
An asterisk follows results filed as active; i = inactive; / = no result given; ! = a repeat was not active. Hits are enriched below; roughly 3% of the tested compounds scored in any of these assays.

SMILES	Apaf1 inhib	SENP6 block	SENP7 block	SENP8 block-1	SENP8 block-2	UBC13 polyUb	Apaf-1 inh conf	Rh110 quench	others
CCCc1cc(=O)oc2c3c(c4c(c12)OC(C)(C)C=C4)OC(C)C(C)C3O (centres undefined)	53*	-9	7	-39	-1	10	47*	12	Apaf1 inh interf=>100
CCNc1nc(NOC)nc(OCC#N)n1	-15	5	15	15	3	6	/	/
C[C@@H]1CN([C@H](C)CO)C(=O)CCCn2nncc2CO[C@H]1CN(C)C(=O)c1ccc(N2CCN(C)CC2)cc1	/	/	/	7	/	/	/	/
Cc1cc2nc(C)c(Cl)c(=O)n2[nH]1	-2	0	-7	-26	-3	-1	/	/
N#Cc1c(NCCCO)nc(NCc2ccccc2)c2c1CCN(Cc1ccccc1)C2	69*	21	2	i	12	-37	21	2
O=C(c1ccc2nc(-c3ccco3)c(-c3ccco3)nc2c1)N1CCN(c2ncccn2)CC1	57*	1	13	-256	9	-28	22	0
O=C(COC(=O)c1cc(Cl)ccc1Cl)NCCN1C(=O)CSC1=O	43*	-18	-1	2	-3	-3	10	-3
Cc1cccc(CSc2nc(N)c(C#N)c(-c3cccs3)c2C#N)c1	8	1	-2	-71	2	31	/	/
CCOC(=O)C1(C)CCCN(C(=O)c2cccnc2)C1 (centres undefined)	/	/	/	10	/	/	/	/
CCCCN1C(=O)C(CC(=O)NCc2cccc3ccccc23)CC(C(=O)N(C(C)C)C(C)C)=C1C (centres undefined)	/	/	/	21	/	/	/	/
O=C(O)CCCNc1cc(N2CCC3(CC2)OCCO3)c2noc3c2c1C(=O)c1ccccc1-3	-11	-9	10	/	17	-168	/	/
O=C(Nc1cccc(NC(=O)c2ccc(Cl)cc2)n1)c1ccc(Cl)cc1	2	-10	-2	13	-8	5	/	/
COc1ccc(S(=O)(=O)Nc2ccc3c(c2)C(=O)N([C@H](C)CO)C[C@H](C)[C@@H](CN(C)C(=O)Nc2ccc(F)cc2)OCCCC[C@H](C)O3)cc1	/	/	/	1	/	/	/	/
[O-]/C(=C(\C(=S)Nc1cccc2ccccc12)[n+]1ccccc1)c1ccc(Cl)s1	47*	32	22	-348	22	-12	15	-2
Cc1cc(C(=O)N/N=C/c2c(C)[nH]n(-c3ccccc3)c2=O)n[nH]1	77*	-3	-10	18	-20	-10	80*	2	Apaf1 inh interf=>100
CCOc1cc(C(=O)Nc2cc(C)ccn2)cc(OCC)c1OCC	5	-8	-5	11	-11	-3	/	/
COc1ccc2[nH]c(=O)c(CNc3ccccc3C)cc2c1	2	5	-1	-301	-1	-9	/	/
Cc1cc(N2CCCC2)ccc1NC(=O)COc1ccccc1	52*	-6	1	-172	8	2	19	-2
O=C(NCCC(=O)N1CCN(c2cccc(Cl)c2)CC1)c1ccc(Br)cc1	44*	-5	3	22	-2	27	36	13
CCCC(=O)Nc1cc(OC)c(OC)cc1C(=O)O	0	-9	-5	5	-5	3	/	/
CCn1cc(C(=O)NCc2ccc(C)o2)c2cc(OC)c(OC)cc2c1=O	-1	-12	6	10	4	-2	/	/
COc1ccc(Nc2cc(Nc3ccc(OC)cc3)ncn2)cc1	1	7	2	8	7	-2	/	/
COc1ccc(-n2nc(C(=O)NCC(=O)NC3CCCC(C)C3C)c3ccccc3c2=O)cc1 (centres undefined)	51*	-7	-6	-217	4	15	36	6
Cc1cc([N+](=O)[O-])c(C)cc1-c1ccc(/C=N/NC(=O)c2cccnc2)o1	55*	15	10	14	11	-67	38	5
COC(=O)c1cccc(C23CC4(C2)[C@H](CN(CC2CCCCC2)[C@@H]4c2ccccc2)C3c2ccccc2)c1 (some centres undefined)	40*	-7	12	-489	6	-3	18	6
SMILES	Apaf1 inhib	SENP6 block	SENP7 block	SENP8 block-1	SENP8 block-2	UBC13 polyUb	Apaf-1 inh conf	Rh110 quench	others
Cc1[nH]n(-c2ccccc2)c(=O)c1/C=N/NC(=O)c1ccc(O)cc1O	73*	7	2	-83	-2	-33	84*	9	Apaf1 inh interf=>100
CC(=O)C1=C(O)C(=O)N(CCc2c[nH]c3ccccc23)C1c1ccco1 (centres undefined)	43*	13	7	6	10	-37	-1	5
CN1CCN(c2ccc(CNC(=O)C3Cc4c(-c5ccc(Cl)cc5)ccnc4O3)cc2)CC1 (centres undefined)	/	/	/	8	/	/	/	/
CC(CN1CCCCC1)NC(=O)c1scnc1-c1ccccc1 (centres undefined)	/	/	/	6	/	/	/	/
COc1nc(N/N=C/c2ccc(-c3ccccc3[N+](=O)[O-])o2)nc(N2CCOCC2)n1	54*	36	3	12	6	-53	26	7
CCC/C(=C1/c2ccccc2C(=O)N1c1ccccc1)c1cnc(OC)nc1	41*	-16	2	15	-12	-3	24	2
Cc1nnc(SCc2cccc([N+](=O)[O-])c2)s1	-3	8	-5	13	0	-1	/	/
Nc1nc(-c2ccco2)c(-c2ccco2)s1	-12	-3	10	-67	7	-20	/	/
Cc1cc(C(=O)OCC(=O)Nc2cccc([N+](=O)[O-])c2)c(C)o1	2	17	-1	13	5	3	/	/
CCCC(=Nc1ccc(N)cc1)C1=C(O)C(C(=O)OC)C(C)(C)CC1=O (centres undefined)	67*	14	1	80*	6	-19	-1	-6
COc1ccc(C(=O)c2[nH]c(N)c(C(=O)NCCc3c[nH]c4ccccc34)c2-c2ccc(OC)c(OC)c2)cc1	/	/	/	-6	/	/	/	/
CC(C)C(=O)N1CCN(c2ccc(NC(=O)c3ccc([N+](=O)[O-])o3)cc2)CC1	4	23	13	35	1	-13	/	/
Cc1ccc2nc(CN(C)C(=O)[C@H]3O[C@@H](n4ccc(N)nc4=O)[C@H](O)[C@@H]3O)[nH]c2c1	/	/	/	14	/	/	/	/
Cc1ccc(S(=O)(=O)NC2=C(N3CCN(c4ccccc4F)CC3)C(=O)c3ccccc3C2=O)cc1	76*	26	27	46*!	0	-107	20	2
Cc1cc2ccccc2n1CCNC(=O)C1CCCCC1	44*	-10	-7	-21	3	14	8	7
CC(C)N1CCN(c2ccncc2S(=O)(=O)N2CCN(C)CC2)CC1	/	/	/	10	/	/	/	/
CCN(CC)C(=O)C1=C(C)N(Cc2ccc(F)cc2)C(=O)C(CC(=O)NCCCN(C)C)C1 (centres undefined)	/	/	/	2	/	/	/	/
CCN(CC)CCNC(=O)c1ccc(NC(=O)C2CC(=O)N(CCc3ccc(OC)c(OC)c3)C2)cc1 (centres undefined)	47*	-3	-7	-13	12	27	31	0
O=C(NCc1ccccc1)c1ccc2nc(-c3ccco3)c(-c3ccco3)nc2c1	65*	2	14	i	12	-24	28	6
